# ChEMBL document CHEMBL1126566, “Studies on analogues of classical antifolates bearing the naphthoyl group in place of benzoyl in the side chain” (J Med Chem, 1993)
# Changes are numbered by the printed parent chain.
# Assays:
# [1] = test system: L1210; experiment: Tested for transport into L1210 cells measured as cell influx; type: functional, cell-based, Mus musculus
# [2] = test system: Mus musculus; experiment: Antitumor activity against E0771 mammary adenocarcinoma in mice at 100 mg/kg(5 days) was determined and […] at day 14 was reported; type: functional
# [3] = test system: Mus musculus; experiment: Antitumor activity against E0771 mammary adenocarcinoma in mice at 150 mg/kg(5 days) was determined and tumor volume at day 7 was reported; type: functional
# In short: (§1)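 Mice bearing implanted E0771 mammary adenocarcinoma, five per test group. Dosing was daily for 5 days, starting on day 3 after implantation. Tumor volume (mm³) was calculated as 4/3πr³ and is also expressed as treated/control (%).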
# [4] = test system: Mus musculus; experiment: Antitumor activity against E0771 mammary adenocarcinoma in mice at 100 mg/kg(5 days) was determined and tumor volume at day 10 was reported; type: functional; in short: as §1
# [5] = test system: Mus musculus; experiment: Antitumor activity against E0771 mammary adenocarcinoma in mice at 100 mg/kg(5 days) was determined and tumor volume at day 7 was reported; type: functional; in short: as §1
# [6] = Activity relative to saturating aminopterine at 100 uM against CCRF-CEM Folyl-polyglutamate synthetase; type: ADME; settings: human
# In short: (§2)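 FPGS from CCRF-CEM cells: freeze-thawed lysates fractionated by (NH₄)₂SO₄ (0–40% saturation pellet) and gel sieving, stored at –90 °C in 20% glycerol, free of detectable γ-glutamyl hydrolase. Product was separated on DEAE-cellulose minicolumns. Run in duplicate or triplicate, and each experiment was repeated at least once.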
# [7] = test system: L1210; experiment: Tested for the ability to inhibit growth in vitro against L1210; type: functional, cell-based; settings: Mus musculus
# [8] = biological target: T1, Folylpolyglutamate synthase, mitochondrial (Mus musculus) (UniProt P48760); experiment: Specific activity of L1210 Folyl-polyglutamate synthase
# T1 sequence (whole entry): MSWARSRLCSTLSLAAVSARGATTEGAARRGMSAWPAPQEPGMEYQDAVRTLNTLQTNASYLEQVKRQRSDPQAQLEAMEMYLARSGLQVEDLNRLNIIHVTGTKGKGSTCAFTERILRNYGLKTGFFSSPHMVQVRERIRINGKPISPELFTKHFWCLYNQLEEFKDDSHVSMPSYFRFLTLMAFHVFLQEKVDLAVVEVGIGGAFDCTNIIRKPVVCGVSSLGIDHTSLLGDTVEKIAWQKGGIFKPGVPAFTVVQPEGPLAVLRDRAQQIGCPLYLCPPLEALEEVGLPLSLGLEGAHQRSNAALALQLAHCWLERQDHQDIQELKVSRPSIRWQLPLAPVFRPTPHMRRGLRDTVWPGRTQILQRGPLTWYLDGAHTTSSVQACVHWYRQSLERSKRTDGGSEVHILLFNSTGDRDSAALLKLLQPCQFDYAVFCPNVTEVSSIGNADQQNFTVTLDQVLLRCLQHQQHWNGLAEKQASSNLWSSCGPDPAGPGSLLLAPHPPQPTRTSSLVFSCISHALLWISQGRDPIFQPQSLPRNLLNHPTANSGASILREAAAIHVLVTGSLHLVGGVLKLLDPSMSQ
# In short: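 FPGS from L1210 cells was assayed by [³H]glutamate ligation, like the human enzyme assay. Each folate substrate was at 100 μM, and only specific activity was measured.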
# [9] = test system: Mus musculus; experiment: Antitumor activity against E0771 mammary adenocarcinoma in mice at 150 mg/kg(5 days) was determined and tumor volume at day 14 was reported; type: functional; in short: as §1
# [10] = test system: Mus musculus; experiment: Antitumor activity against E0771 mammary adenocarcinoma in mice at 150 mg/kg(5 days) was determined and […] at day 10 was reported; type: functional
# [11] = species on record: Homo sapiens
# [12] = test system: Mus musculus; experiment: Antitumor activity against E0771 mammary adenocarcinoma in mice at 150 mg/kg(5 days) was determined and tumor volume at day 10 was reported; type: functional; in short: as §1
# [13] = biological target: T2, Dihydrofolate reductase (Pneumocystis carinii, UniProt P16184); experiment: Tested for inhibition against Pneumocystis carinii DHFR (dihydrofolate reductase)
# T2 sequence (P16184 whole entry): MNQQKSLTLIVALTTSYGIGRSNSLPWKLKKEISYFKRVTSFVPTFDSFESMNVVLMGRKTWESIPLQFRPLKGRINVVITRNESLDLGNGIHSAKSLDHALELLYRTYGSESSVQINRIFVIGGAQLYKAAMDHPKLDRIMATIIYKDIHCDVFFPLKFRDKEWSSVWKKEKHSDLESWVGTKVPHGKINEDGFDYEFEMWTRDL
# [14] = test system: HL-60; experiment: Tested for the ability to inhibit growth in vitro against HL60; type: functional, cell-based; settings: Homo sapiens
# [15] = test system: CCRF S-180; experiment: Tested for the ability to inhibit growth in vitro against S180; type: functional, cell-based; settings: Mus musculus
# [16] = test system: CCRF-CEM; experiment: (§3) Percent inhibition of Folyl-polyglutamate synthase from CCRF-CEM cells; type: cell-based; set-up: concentration or dose not given beside the values; settings: Homo sapiens, dose or concentration not given here
# In short: (§4)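 FPGS was partially purified from CCRF-CEM cells by (NH₄)₂SO₄ fractionation and gel sieving, with no detectable γ-glutamyl hydrolase. Product was separated on DEAE-cellulose. Percent inhibition is reported.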
# [17] = test system: Mus musculus; experiment: Antitumor activity against E0771 mammary adenocarcinoma in mice at 150 mg/kg(5 days) was determined and […] at day 14 was reported; type: functional
# [18] = test system: Mus musculus; experiment: Antitumor activity against E0771 mammary adenocarcinoma in mice at 100 mg/kg(5 days) was determined and […] at day 10 was reported; type: functional
# [19] = test system: Mus musculus; experiment: Antitumor activity against E0771 mammary adenocarcinoma in mice at 100 mg/kg(5 days) was determined and tumor volume at day 14 was reported; type: functional; in short: as §1
# [20] = test system: Mus musculus; experiment: Antitumor activity against E0771 mammary adenocarcinoma in mice at 100 mg/kg(5 days) was determined and […] at day 7 was reported; type: functional
# [21] = Ratio of Vmax and Km against CCRF-CEM Folyl-polyglutamate synthetase; type: ADME; settings: human
# In short: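 Substrate assay with CCRF-CEM FPGS. Analogue replaced aminopterin at 0–100 μM (0–200 μM for one analogue). Buffer held 5 mM ATP, 10 mM MgCl₂, 4 mM L-[³H]Glu, pH 8.4, 37 °C. Ligated glutamate was separated on DEAE-cellulose. Assays were run in duplicate or triplicate within linear enzyme and time ranges, and each experiment was repeated. Vmax (relative to aminopterin) and Km give V/K.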
# [22] = biological target: T3, Dihydrofolate reductase (Rattus norvegicus, UniProt Q920D2); experiment: Tested for inhibition against rat liver DHFR (dihydrofolate reductase)
# T3 sequence (Q920D2 whole entry): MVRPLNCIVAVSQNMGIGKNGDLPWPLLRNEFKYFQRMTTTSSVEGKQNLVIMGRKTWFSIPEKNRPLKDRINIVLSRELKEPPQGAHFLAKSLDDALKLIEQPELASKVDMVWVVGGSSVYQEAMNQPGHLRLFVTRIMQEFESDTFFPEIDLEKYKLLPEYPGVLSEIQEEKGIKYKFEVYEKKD
# [23] = biological target: T4, Dihydrofolate reductase (Mus musculus, UniProt P00375); experiment: Inhibitory activity of Dihydrofolate reductase in L1210 cells; type: cell-based
# T4 sequence (P00375 whole entry): T3 sequence (Q920D2 whole entry) with L27P, Q85R, K99R, V115I, E155G, I170V
# [24] = test system: Mus musculus; experiment: Antitumor activity against E0771 mammary adenocarcinoma in mice at 150 mg/kg(5 days) was determined and […] at day 7 was reported; type: functional
# [25] = test system: Folyl-polyglutamate synthase; experiment: Michaelis-Menten constant was determined against CCRF-CEM Folyl-polyglutamate synthase; type: ADME; settings: human, folylpolyglutamate synthase from CCRF-CEM cells; in short: as §2
# [26] = test system: Mus musculus; experiment: Antitumor activity against E0771 mammary adenocarcinoma in mice at 3 mg/kg(5 days) was determined and tumor volume at day 14 was reported; type: functional; in short: as §1
# [27] = test system: Mus musculus; experiment: Antitumor activity against E0771 mammary adenocarcinoma in mice at 3 mg/kg(5 days) was determined and […] at day 7 was reported; type: functional
# In short: (§5)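 E0771 mammary adenocarcinoma implanted in mice, five mice per group. Treatment was given daily for 5 days, starting day 3 after implantation. Tumor volume was calculated as 4/3πr³ and averaged on days 7, 10 and 14. T/C (%) is the treated/control tumor volume. Toxic deaths were recorded.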
# [28] = test system: Mus musculus; experiment: Antitumor activity against E0771 mammary adenocarcinoma in mice at 3 mg/kg(5 days) was determined and tumor volume at day 7 was reported; type: functional; in short: as §1
# [29] = test system: Mus musculus; experiment: Antitumor activity against E0771 mammary adenocarcinoma in mice at 6 mg/kg(5 days) was determined and […] at day 10 was reported; type: functional; in short: as §5
# [30] = test system: Mus musculus; experiment: Antitumor activity against E0771 mammary adenocarcinoma in mice at 6 mg/kg(5 days) was determined and tumor volume at day 7 was reported; type: functional; in short: as §1
# [31] = test system: Mus musculus; experiment: Antitumor activity against E0771 mammary adenocarcinoma in mice at 3 mg/kg(5 days) was determined and […] at day 10 was reported; type: functional; in short: as §5
# [32] = test system: Mus musculus; experiment: Antitumor activity against E0771 mammary adenocarcinoma in mice at 6 mg/kg(5 days) was determined and […] at day 7 was reported; type: functional; in short: as §5
# [33] = test system: Mus musculus; experiment: Antitumor activity against E0771 mammary adenocarcinoma in mice at 3 mg/kg(5 days) was determined and […] at day 14 was reported; type: functional; in short: as §5
# [34] = test system: Mus musculus; experiment: Antitumor activity against E0771 mammary adenocarcinoma in mice at 6 mg/kg(5 days) was determined and tumor volume at day 10 was reported; type: functional; in short: as §1
# [35] = as §3; type: cell-based, Homo sapiens; in short: as §4
# [36] = test system: Mus musculus; experiment: Antitumor activity against E0771 mammary adenocarcinoma in mice at 3 mg/kg(5 days) was determined and tumor volume at day 10 was reported; type: functional; in short: as §1
# [37] = test system: Mus musculus; experiment: Antitumor activity against E0771 mammary adenocarcinoma in mice at 6 mg/kg(5 days) was determined and […] at day 14 was reported; toxic indicates 4 toxic deaths; type: organism-based; set-up: dose 6 mg/kg; settings: in vivo, 120 h; in short: as §5
# [38] = test system: Mus musculus; experiment: Antitumor activity against E0771 mammary adenocarcinoma in mice at 6 mg/kg(5 days) was determined and tumor volume at day 14 was reported; toxic indicates 4 toxic deaths; type: organism-based; set-up: dose 6 mg/kg; settings: in vivo, 120 h; in short: as §5
smiles,measurement,setting,value
CN(Cc1cnc2nc(N)nc(N)c2n1)c1ccc(C(=O)NC(CCC(=O)O)C(=O)O)c2ccccc12 (stereo not drawn),Ki,[1],1040 nM
same,T/C,[2],48%
same,Tumor volume,[3],62 mm**3
same,Tumor volume,[4],268 mm**3
same,Tumor volume,[5],82 mm**3
same,Relative Vmax,[6],0.27
same,IC50,[7],9 nM
same,Specific activity (pM hr-1 (mg of protein)-1),[8],0.18
same,Tumor volume,[9],493 mm**3
same,T/C,[10],23%
same,Km,[11],82 µM
same,Tumor volume,[12],144 mm**3
same,IC50,[13],0.00019 nM
same,IC50,[14],3.3 nM
same,IC50,[15],9.3 nM
same,inhibition,[16],3%
same,T/C,[17],28%
same,T/C,[18],43%
same,Tumor volume,[19],839 mm**3
same,T/C,[20],37%
same,V/K,[21],0.0033
same,IC50,[22],0.0025 nM
same,Ki,[23],0.00522 nM
same,T/C,[24],28%
Nc1nc(N)c2cc(CNc3ccc(C(=O)NC(CCC(=O)O)C(=O)O)c4c3CCCC4)cnc2n1 (stereo not drawn),Ki,[1],600 nM
same,Relative Vmax,[6],0.01
same,IC50,[7],16 nM
same,IC50,[14],17 nM
same,IC50,[15],33 nM
same,inhibition,[16],16%
same,Ki,[23],0.0131 nM
Nc1nc(N)c2nc(CNc3ccc(C(=O)N[C@@H](CCC(=O)O)C(=O)O)cc3)cnc2n1 [AMINOPTERIN],Relative Vmax,[6],1
same,Specific activity (pM hr-1 (mg of protein)-1),[8],1.91
same,Km,[25],4.1 µM
Cc1c(CNc2ccc(C(=O)NC(CCC(=O)O)C(=O)O)c3ccccc23)cnc2nc(N)nc(N)c12 (stereo not drawn),Ki,[1],1310 nM
same,Tumor volume,[26],1048 mm**3
same,T/C,[27],51%
same,Tumor volume,[28],113 mm**3
same,Relative Vmax,[6],0.02
same,T/C,[29],7%
same,IC50,[7],3.9 nM
same,Tumor volume,[30],87 mm**3
same,T/C,[31],68%
same,T/C,[32],39%
same,T/C,[33],60%
same,IC50,[14],0.74 nM
same,Tumor volume,[34],42 mm**3
same,IC50,[35],69000 nM
same,IC50,[15],3.8 nM
same,Tumor volume,[36],421 mm**3
same,T/C,[37],Toxic
same,Tumor volume,[38],Toxic
same,Ki,[23],0.00508 nM
